Data published in ChEMBL document CHEMBL4689842, “EUbOPEN Chemogenomics Library wave 1” (2021).

Tested on: HEK-293T
Assay: Multiplex assay against HEK293T;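 on Population Tubulin-Different-Phenotype (%): share of the cells with healthy nuclei that show this phenotype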
Type: toxicity, cell-based
Conditions: human
Procedure, shortened: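 Phenotypes for tubulin, mitochondrial mass and membrane permeability are expressed as per cents of healthy-nucleus cells. Cells were stained live at seeding with Hoechst33342, BioTracker Green Microtubule Cytoskeleton Dye, MitoTracker Red and Annexin V Alexa Fluor 680, then imaged after compound addition on a CQ1 microscope at 37°C and 5% CO2. Machine-learning gating in CellPathfinder separated Hoechst high-intensity objects from normal cells, divided normal cells by nuclear state (healthy, pyknosed, fragmented) and divided pyknosed cells into mitotic or apoptotic.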

[1] = 12 h, 1 µM, compound concentration 1 uM, replicate 1
[2] = 12 h, 1 µM, compound concentration 1 uM, replicate 2
[3] = 12 h, 10 µM, compound concentration 10 uM, replicate 1
[4] = 12 h, 10 µM, compound concentration 10 uM, replicate 2
[5] = 24 h, 1 µM, compound concentration 1 uM, replicate 1
[6] = 24 h, 1 µM, compound concentration 1 uM, replicate 2
[7] = 24 h, 10 µM, compound concentration 10 uM, replicate 1
[8] = 24 h, 10 µM, compound concentration 10 uM, replicate 2
[9] = 48 h, 1 µM, compound concentration 1 uM, replicate 1
[10] = 48 h, 1 µM, compound concentration 1 uM, replicate 2
[11] = 48 h, 10 µM, compound concentration 10 uM, replicate 1
[12] = 48 h, 10 µM, compound concentration 10 uM, replicate 2

Cc1ccc(C)c(Oc2ccncc2C(=O)N2CCN(C3CC3)c3ccccc32)c1
Population Apoptotic (%) [1]: 43%
Population Healthy Nuclei (%) [1]: 48%
Population Mitotic Cells (%) [1]: 56%
Population Normal (%) [1]: 91%
Population Pyknosed Nuclei (%) [1]: 44%
Total Cell Count [1]: 385
Population Apoptotic (%) [2]: 16%
Population Healthy Nuclei (%) [2]: 42%
Population Mitotic Cells (%) [2]: 83%
Population Normal (%) [2]: 96%
Population Pyknosed Nuclei (%) [2]: 54%
Total Cell Count [2]: 221
Population Apoptotic (%) [3]: 88%
Population Healthy Nuclei (%) [3]: 23%
Population Mitotic Cells (%) [3]: 11%
Population Normal (%) [3]: 78%
Population Pyknosed Nuclei (%) [3]: 62%
Total Cell Count [3]: 200
Population Apoptotic (%) [4]: 56%
Population Healthy Nuclei (%) [4]: 14%
Population Mitotic Cells (%) [4]: 43%
Population Normal (%) [4]: 93%
Population Pyknosed Nuclei (%) [4]: 77%
Total Cell Count [4]: 112
Population Apoptotic (%) [5]: 46%
Population Healthy Nuclei (%) [5]: 52%
Population Mitotic Cells (%) [5]: 53%
Population Normal (%) [5]: 89%
Population Pyknosed Nuclei (%) [5]: 38%
Total Cell Count [5]: 403
Population Apoptotic (%) [6]: 11%
Population Healthy Nuclei (%) [6]: 53%
Population Mitotic Cells (%) [6]: 88%
Population Normal (%) [6]: 98%
Population Pyknosed Nuclei (%) [6]: 40%
Total Cell Count [6]: 272
Population Apoptotic (%) [7]: 89%
Population Healthy Nuclei (%) [7]: 29%
Population Mitotic Cells (%) [7]: 10%
Population Normal (%) [7]: 82%
Population Pyknosed Nuclei (%) [7]: 53%
Total Cell Count [7]: 213
Population Apoptotic (%) [8]: 68%
Population Healthy Nuclei (%) [8]: 24%
Population Mitotic Cells (%) [8]: 31%
Population Normal (%) [8]: 91%
Population Pyknosed Nuclei (%) [8]: 63%
Total Cell Count [8]: 127
Population Apoptotic (%) [9]: 41%
Population Healthy Nuclei (%) [9]: 63%
Population Mitotic Cells (%) [9]: 58%
Population Normal (%) [9]: 91%
Population Pyknosed Nuclei (%) [9]: 26%
Total Cell Count [9]: 567
Population Apoptotic (%) [10]: 18%
Population Healthy Nuclei (%) [10]: 77%
Population Mitotic Cells (%) [10]: 81%
Population Normal (%) [10]: 97%
Population Pyknosed Nuclei (%) [10]: 18%
Total Cell Count [10]: 425
Population Apoptotic (%) [11]: 84%
Population Healthy Nuclei (%) [11]: 40%
Population Mitotic Cells (%) [11]: 15%
Population Normal (%) [11]: 84%
Total Cell Count [11]: 206
Population Apoptotic (%) [12]: 76%
Population Healthy Nuclei (%) [12]: 48%
Population Mitotic Cells (%) [12]: 23%
Population Normal (%) [12]: 90%
Population Pyknosed Nuclei (%) [12]: 45%
Total Cell Count [12]: 127

O=C(c1cc2c(cc1F)OC(c1ccc(F)cc1)(c1ccc(Cl)cc1Cl)O2)N1CCOCC1 (stereo not given)
Population Apoptotic (%) [1]: 45%
Population Fragmented Nuclei (%) [1]: 17%
Population Healthy Nuclei (%) [1]: 37%
Population Hoechst High Intensity Objects (%) [1]: 12%
Population Membrane Permeable-Phenotype (%) [1]: 1%
Population Mitochondria Different-Phenotype (%) [1]: 87%
Population Mitotic Cells (%) [1]: 54%
Population Normal (%) [1]: 87%
Population Pyknosed Nuclei (%) [1]: 44%
Population Tubulin-Different-Phenotype (%) [1]: 54%
Total Cell Count [1]: 214
Population Apoptotic (%) [2]: 16%
Population Fragmented Nuclei (%) [2]: 5%
Population Healthy Nuclei (%) [2]: 35%
Population Hoechst High Intensity Objects (%) [2]: 5%
Population Membrane Permeable-Phenotype (%) [2]: 3%
Population Mitochondria Different-Phenotype (%) [2]: 24%
Population Mitotic Cells (%) [2]: 84%
Population Normal (%) [2]: 94%
Population Pyknosed Nuclei (%) [2]: 59%
Population Tubulin-Different-Phenotype (%) [2]: 23%
Total Cell Count [2]: 268
Population Apoptotic (%) [3]: 64%
Population Fragmented Nuclei (%) [3]: 10%
Population Healthy Nuclei (%) [3]: 17%
Population Hoechst High Intensity Objects (%) [3]: 17%
Population Membrane Permeable-Phenotype (%) [3]: 0%
Population Mitochondria Different-Phenotype (%) [3]: 94%
Population Mitotic Cells (%) [3]: 35%
Population Normal (%) [3]: 82%
Population Pyknosed Nuclei (%) [3]: 72%
Population Tubulin-Different-Phenotype (%) [3]: 97%
Total Cell Count [3]: 264
Population Apoptotic (%) [4]: 54%
Population Fragmented Nuclei (%) [4]: 8%
Population Healthy Nuclei (%) [4]: 8%
Population Hoechst High Intensity Objects (%) [4]: 9%
Population Mitochondria Different-Phenotype (%) [4]: 58%
Population Mitotic Cells (%) [4]: 45%
Population Normal (%) [4]: 90%
Population Pyknosed Nuclei (%) [4]: 82%
Population Tubulin-Different-Phenotype (%) [4]: 83%
Total Cell Count [4]: 153
Population Apoptotic (%) [5]: 48%
Population Fragmented Nuclei (%) [5]: 15%
Population Healthy Nuclei (%) [5]: 34%
Population Hoechst High Intensity Objects (%) [5]: 15%
Population Membrane Permeable-Phenotype (%) [5]: 0%
Population Mitochondria Different-Phenotype (%) [5]: 79%
Population Mitotic Cells (%) [5]: 51%
Population Normal (%) [5]: 84%
Population Pyknosed Nuclei (%) [5]: 50%
Population Tubulin-Different-Phenotype (%) [5]: 43%
Total Cell Count [5]: 216
Population Apoptotic (%) [6]: 14%
Population Fragmented Nuclei (%) [6]: 3%
Population Healthy Nuclei (%) [6]: 60%
Population Hoechst High Intensity Objects (%) [6]: 3%
Population Membrane Permeable-Phenotype (%) [6]: 1%
Population Mitochondria Different-Phenotype (%) [6]: 36%
Population Mitotic Cells (%) [6]: 85%
Population Normal (%) [6]: 96%
Population Pyknosed Nuclei (%) [6]: 35%
Population Tubulin-Different-Phenotype (%) [6]: 39%
Total Cell Count [6]: 330
Population Fragmented Nuclei (%) [7]: 11%
Population Healthy Nuclei (%) [7]: 19%
Population Hoechst High Intensity Objects (%) [7]: 16%
Population Membrane Permeable-Phenotype (%) [7]: 2%
Population Mitochondria Different-Phenotype (%) [7]: 86%
Population Normal (%) [7]: 83%
Population Pyknosed Nuclei (%) [7]: 68%
Population Tubulin-Different-Phenotype (%) [7]: 95%
Total Cell Count [7]: 274
Population Apoptotic (%) [8]: 53%
Population Fragmented Nuclei (%) [8]: 9%
Population Healthy Nuclei (%) [8]: 13%
Population Hoechst High Intensity Objects (%) [8]: 7%
Population Membrane Permeable-Phenotype (%) [8]: 10%
Population Mitochondria Different-Phenotype (%) [8]: 63%
Population Mitotic Cells (%) [8]: 46%
Population Normal (%) [8]: 92%
Population Pyknosed Nuclei (%) [8]: 77%
Population Tubulin-Different-Phenotype (%) [8]: 89%
Total Cell Count [8]: 154
Population Apoptotic (%) [9]: 57%
Population Fragmented Nuclei (%) [9]: 16%
Population Healthy Nuclei (%) [9]: 44%
Population Hoechst High Intensity Objects (%) [9]: 18%
Population Membrane Permeable-Phenotype (%) [9]: 0%
Population Mitochondria Different-Phenotype (%) [9]: 48%
Population Mitotic Cells (%) [9]: 42%
Population Normal (%) [9]: 81%
Population Pyknosed Nuclei (%) [9]: 38%
Population Tubulin-Different-Phenotype (%) [9]: 40%
Total Cell Count [9]: 232
Population Apoptotic (%) [10]: 22%
Population Fragmented Nuclei (%) [10]: 5%
Population Healthy Nuclei (%) [10]: 76%
Population Hoechst High Intensity Objects (%) [10]: 3%
Population Membrane Permeable-Phenotype (%) [10]: 2%
Population Mitochondria Different-Phenotype (%) [10]: 11%
Population Mitotic Cells (%) [10]: 77%
Population Normal (%) [10]: 96%
Population Pyknosed Nuclei (%) [10]: 18%
Population Tubulin-Different-Phenotype (%) [10]: 29%
Total Cell Count [10]: 557
Population Apoptotic (%) [11]: 53%
Population Fragmented Nuclei (%) [11]: 16%
Population Healthy Nuclei (%) [11]: 26%
Population Hoechst High Intensity Objects (%) [11]: 10%
Population Membrane Permeable-Phenotype (%) [11]: 19%
Population Mitochondria Different-Phenotype (%) [11]: 33%
Population Mitotic Cells (%) [11]: 46%
Population Normal (%) [11]: 89%
Population Pyknosed Nuclei (%) [11]: 57%
Population Tubulin-Different-Phenotype (%) [11]: 87%
Total Cell Count [11]: 264
Population Apoptotic (%) [12]: 58%
Population Fragmented Nuclei (%) [12]: 8%
Population Healthy Nuclei (%) [12]: 24%
Population Hoechst High Intensity Objects (%) [12]: 8%
Population Membrane Permeable-Phenotype (%) [12]: 25%
Population Mitochondria Different-Phenotype (%) [12]: 61%
Population Mitotic Cells (%) [12]: 41%
Population Normal (%) [12]: 91%
Population Pyknosed Nuclei (%) [12]: 66%
Population Tubulin-Different-Phenotype (%) [12]: 83%
Total Cell Count [12]: 158
